Values after ≈ are worked out from the molar mass of the structure shown. Active and inactive are the calls of the source. The rule behind the calls is not given here.
Assays:
[1] = target: T1, Aldo-keto reductase family 1 member C2 (Homo sapiens, UniProt P52895); experiment: Inhibition of recombinant human AKR1C2 transfected in Escherichia coli BL21 assessed as reduction in NADP+-dependent S-tetralol oxidation incubated for 20 mins by absorbance based analysis
T1 sequence (P52895 whole entry): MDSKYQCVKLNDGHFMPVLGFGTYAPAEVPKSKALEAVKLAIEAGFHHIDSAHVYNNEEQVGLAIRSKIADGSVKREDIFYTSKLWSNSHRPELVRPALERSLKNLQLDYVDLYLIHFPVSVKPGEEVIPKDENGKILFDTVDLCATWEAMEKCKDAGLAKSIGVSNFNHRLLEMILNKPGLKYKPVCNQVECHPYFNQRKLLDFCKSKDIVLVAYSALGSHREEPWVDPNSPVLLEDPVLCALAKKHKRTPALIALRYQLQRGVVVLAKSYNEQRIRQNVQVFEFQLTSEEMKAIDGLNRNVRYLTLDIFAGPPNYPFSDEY

[2] = Lipophilicity, logD of the compound in n-octanol and phosphate buffer at pH 7.4 incubated for 4 hrs by UV-Vis spectrophotometer based shake flask method; format: physicochemical
In short: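 Shake-flask logD between n-octanol and 50 mM PBS pH 7.4 (ionic strength 0.15 M, KCl). The phases were pre-saturated for 4 h, then shaken ~20 min with compound and centrifuged. Aqueous concentration was read by UV at λmax against calibration curves. Each value averages at least six measurements.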

[3] = target: T2, Aldo-keto reductase family 1 member C2 (Homo sapiens) (UniProt P52895); experiment: Inhibition of recombinant human AKR1C2 transfected in Escherichia coli BL21 (DE) assessed as reduction in NADPH production at 100 uM using S-tetralol as substrate by fluorescence based analysis relative to control
T2 sequence (whole entry): T1 sequence (P52895 whole entry)
In short: (§1)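 GST-tagged human AKR1C2 or AKR1C3 made in bacteria (IPTG 0.5 mM, 2 h), purified on glutathione sepharose and thrombin-cleaved. Assay in 100 mM phosphate pH 7 with 200 μM NADP+ and 10% EtOH at 37 °C. S-tetralol was 15 μM for AKR1C2 and 160 μM for AKR1C3. NADPH fluorescence read at 340/460 nm. Inhibition from initial velocities versus solvent controls; ≥3 experiments in triplicate.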

[4] = tested on: CWR22R; experiment: Antiproliferative activity against human 22Rv1 cells expressing AKR1C3 assessed as inhibition of cell growth incubated for 72 hrs by SRB assay; format: functional, cell-based; conditions: 22Rv1, 72 h
In short: (§2)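 22RV1 cells in RPMI with 10% FCS, 37 °C, 5% CO2. Seeded at 10,000/well in medium with 10% charcoal-stripped serum and left 24 h. Inhibitor dilutions in DMSO added in triplicate for 72 h; DMSO controls at most 1% v/v. Growth read by sulforhodamine B colorimetric assay. IC50 from the mean of three separate experiments.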

[5] = Solubility of the compound in PBS at pH 7.4 incubated for 24 hrs by UHPLC analysis; format: physicochemical
In short: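 About 1 mg of solid was shaken in 1 mL of 50 mM PBS pH 7.4 at 25 °C for 24 h, then filtered (0.45 μm). The filtrate was run on C18 UHPLC with a water/methanol gradient in 0.1% TFA, read at 254 and 230 nm. Concentration came from external calibration over 1-200 μM; detection limit 1 μM.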

[6] = target: T3, Aldo-keto reductase family 1 member C3 (Homo sapiens, UniProt P42330); experiment: Inhibition of recombinant human AKR1C3 transfected in Escherichia coli BL21 (DE) assessed as reduction in NADPH production using S-tetralol as substrate by fluorescence based analysis
T3 sequence (P42330 whole entry): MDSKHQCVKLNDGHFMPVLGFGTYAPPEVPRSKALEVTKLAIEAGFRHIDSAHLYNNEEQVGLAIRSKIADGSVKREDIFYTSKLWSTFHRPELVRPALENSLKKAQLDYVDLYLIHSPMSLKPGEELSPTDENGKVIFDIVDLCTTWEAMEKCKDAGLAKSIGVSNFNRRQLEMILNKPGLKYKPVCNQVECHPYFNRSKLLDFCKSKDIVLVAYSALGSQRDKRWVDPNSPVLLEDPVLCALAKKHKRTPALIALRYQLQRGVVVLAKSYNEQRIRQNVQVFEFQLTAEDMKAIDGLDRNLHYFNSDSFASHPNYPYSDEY
In short: as §1

[7] = tested on: CWR22R; experiment: Inhibition of prostate specific antigen expression in human 22Rv1 cells expressing AKR1C3 at 5 to 50 uM incubated for 72 hrs by Western blot analysis; format: functional, cell-based; conditions: dose 5-50 µM
In short: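 22RV1 cells seeded at 300,000/well in charcoal-stripped serum medium for 24 h, then treated 72 h at 5 or 50 μM in DMSO (≤0.5% v/v). RIPA lysates of 30 μg protein blotted with anti-PSA (1:500, overnight 4 °C) and HRP secondary. β-actin was the loading control. Densitometric PSA/β-actin as fold change; duplicate.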

[8] = tested on: CWR22R; experiment: Antiproliferative activity against human 22Rv1 cells expressing AKR1C3 assessed as reduction in cell viability at 40 to 60 uM incubated for 72 hrs in presence of abiraterone by SRB assay relative to either drug alone; format: functional; conditions: dose 40-60 µM
In short: (§3)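 Co-treatment in 22RV1 cells seeded in charcoal-stripped serum medium. Test compound at 40 or 60 μM was given for 72 h with 10 μM abiraterone or 30 μM enzalutamide, or with no drug. Growth was read by SRB assay and expressed as % T/C (mean OD treated / mean OD control × 100).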

[9] = tested on: CWR22R; experiment: Antiproliferative activity against human 22Rv1 cells expressing AKR1C3 assessed as reduction in cell viability at 40 to 60 uM incubated for 72 hrs in presence of , enzalutamide by SRB assay relative to either drug alone; format: functional; conditions: dose 40-60 µM
In short: as §3

[10] = Ionization constant, pKa of the compound by potentiometric titration method; format: physicochemical
In short: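 pKa was measured by potentiometric titration on a Sirius T3 in MDM cosolvent (20% acetonitrile, 20% dioxane, 20% methanol), with added percentages varied.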

[11] = Inhibition of androstenedione induced testosterone production in human 22Rv1 cells expressing AKR1C3 assessed as reduction in testosterone level to 0.5 uM pretreated for 1 hr followed by androstenedione addition and measured after 24 hrs by ELISA relative to control; format: functional, CWR22R; conditions: time 25 hrs
In short: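 22RV1 cells seeded at 30,000/well in medium with 10% charcoal-stripped serum and left 24 h. Inhibitor added 1 h before 30 nM androstenedione, then 24 h more. Supernatant (1:2) assayed for testosterone by ELISA read at 405 nm against a standard curve. Mean of three experiments, each in triplicate.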

[12] = target: T2, Aldo-keto reductase family 1 member C2 (Homo sapiens); experiment: Inhibition of recombinant human AKR1C2 transfected in Escherichia coli BL21 (DE) assessed as reduction in NADPH production at 50 uM using S-tetralol as substrate by fluorescence based analysis relative to control
In short: as §1

[13] = target: T2, Aldo-keto reductase family 1 member C2 (Homo sapiens); experiment: Inhibition of recombinant human AKR1C2 transfected in Escherichia coli BL21 (DE) assessed as reduction in NADPH production at 20 uM using S-tetralol as substrate by fluorescence based analysis relative to control
In short: as §1

[14] = tested on: CWR22R; experiment: Antiproliferative activity against human 22Rv1 cells expressing AKR1C3 assessed as reduction in cell viability at 100 uM incubated for 72 hrs by SRB assay relative to control; format: functional
In short: as §2

SMILES | IC50 [1] [µM] | logD at 4 h [2] | inhibition [3] [%] | solubility at 24 h [5] [µM] | IC50 [6] [µM] | pKa [10] | inhibition [12] [%] | inhibition [13] [%] | IC50 [4] [µM] | inhibition [7] | Activity [8] [%] | Activity [9] [%] | inhibition at 0.5 µM [11] [%] | Activity [14] [%]
COc1ccc2[nH]c(C(=O)N3CCC(CC(C)(C)O)CC3)cc2c1 [ASP-9521] | > 20 | – | – | – | – | – | – | – | – | – | – | – | – | –
COc1ccc(Cn2nnc(O)c2C(=O)Nc2cccc(C(F)(F)F)c2)cc1 | – | 1.1 | 59.9 | 21.2 (≈ 8.32 µg/mL) | – | – | – | – | – | – | – | – | – | –
COc1ccc(Cn2nnc(O)c2C(=O)Nc2cc(C(F)(F)F)cc(C(F)(F)F)c2)cc1 | – | 2.47 | 33.6 | 6.91 (≈ 3.18 µg/mL) | 0.4 | – | – | – | 33.8 | – | – | – | – | –
COc1ccc(Cn2nnc(O)c2C(=O)Nc2cccc(-c3ccc(O)cc3)c2)cc1 | – | 2.19 | 37.9 | 2.05 (≈ 0.854 µg/mL) | 0.31 | – | – | – | 67.5 | – | – | – | – | –
COc1ccc(Cn2nnc(O)c2C(=O)Nc2ccc(-c3ccccc3)cc2)cc1 | – | 2.19 | – | < 1 | 0.47 | – | – | 30 | 57.9 | – | – | – | – | –
COc1ccc(Cn2nnc(O)c2C(=O)Nc2ccc3c(c2)ncn3-c2ccccc2)cc1 | – | 2.19 | – | 1.25 (≈ 0.551 µg/mL) | 1.63 | – | – | – | > 100 | – | – | – | – | 36.88

The remaining molecules from weak to strong by IC50 [6], led by results:

IC50 [1] [µM] | logD at 4 h [2] | inhibition [3] [%] | solubility at 24 h [5] [µM] | IC50 [6] [µM] | pKa [10] | inhibition [12] [%] | inhibition [13] [%] | SMILES | IC50 [4] [µM] | inhibition [7] | Activity [8] [%] | Activity [9] [%] | inhibition at 0.5 µM [11] [%] | Activity [14] [%]
– | – | 57.8 | < 1 | 0.27 | – | – | – | COc1ccc(Cn2nnc(O)c2C(=O)Nc2ccc(Oc3ccccc3)cc2)cc1 | 58.2 | – | – | – | – | –
– | 2.5 | 45.3 | < 1 | 0.26 | – | – | – | COc1ccc(Cn2nnc(O)c2C(=O)Nc2cccc(-c3cccc(OC)c3)c2)cc1 | 59 | – | – | – | – | –
– | 2.59 | – | < 1 | 0.22 | – | 31.6 | – | COc1ccc(Cn2nnc(O)c2C(=O)Nc2cccc(-c3ccc(OC)cc3)c2)cc1 | 50.1 | – | – | – | – | –
– | 2.25 | 38.5 | 40.3 (≈ 16.8 µg/mL) | 0.21 | 4.9 | – | – | COc1ccc(Cn2nnc(O)c2C(=O)Nc2cccc(-c3cccc(O)c3)c2)cc1 | 75.7 | – | – | – | – | –
– | 2.16 | 7.32 | 10.8 (≈ 4.3 µg/mL) | 0.19 | 4.5 | – | – | COc1ccc(Cc2onc(O)c2C(=O)Nc2cccc(-c3ccccc3)c2)cc1 | 54.8 | – | – | – | – | –
– | – | 72.8 | < 1 | 0.11 | – | – | – | COc1ccc(Cn2nnc(O)c2C(=O)Nc2cccc(Oc3ccccc3)c2)cc1 | 65 | Active | >20 | 50 | – | –
– | 2.3 | 30.5 | < 1 | 0.069 | – | – | – | COc1ccc(Cn2nnc(O)c2C(=O)Nc2cccc(-c3ccccc3)c2)cc1 | 52.1 | Active | >20 | 30 | 20 | –

— ChEMBL document CHEMBL5120830, “New aldo-keto reductase 1C3 (AKR1C3) inhibitors based on the hydroxytriazole scaffold” (Eur J Med Chem, 2022)
